In the RNAGym collection of RNA variant scans (doi:10.1126/science.aae0568) one finds yeast fitness data, which are given here for 38 variants.

To fix the notation:
B1: tRNA (parent)
chain: GUUCCGUUGGCGUAAUGGUAACGCGUCUCCCUCCUAAGGAGAAGACUGCGGGUUCGAGUCCCGUACGGAACG

Fewer inactive variants are shown than the library holds.

Variants of B1 are the subject of the series. Briefly: yeast fitness relative to wild type (ratio to wild type); higher = fitter; tRNA-Arg(CCU), competitive growth, 37 C, YPD. The procedure, abridged:
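Changes in genotype frequencies gave Darwinian fitness relative to wild type. Frequencies were read by 100-nucleotide paired-end sequencing of gene amplicons before and after pooled Saccharomyces cerevisiae strains, carrying tRNA-Arg(CCU) gene variants at the native locus, were competed in YPD at 37°C for 24 hours in six replicates. A genotype was kept only with ≥ 100 starting reads, and estimates < 0.5 were set to 0.5.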
Take GUUCGGUUGGCGUAUUGGUAACGCGUCUCCCUCCUAAGGAGAAGACUGCGGGUUCAAGUCCCGUACGGAGCG: the yeast fitness was ≤ 0.5.

Regarding GUUCCGUUGGCGUAAUGGUAACGCGUCUCCGUCCUAAGGAGAAGACUCCGGGUUCGAGUCCCGUACGGAACG, the yeast fitness is 0.811.

For the variant GUUCCGUUGGCGUAAUGGUAACGCGUCUGCCUCCUAAGGAGAAGACUACGGGUUCGAGCCCCGUACGGAACG, the yeast fitness is ≤ 0.5.

For the variant GUUCCGUUGGCGUAAUGAUAACGCGUCUCCCUCCUUAGGAGAAGACUGCGGGUUCGAGUCACGUACGGAACG, the yeast fitness is ≤ 0.5.

Regarding GUUCCGGUGGCGUAAUGGUAACGCGUCUCCCUCCUAUGGAGAAGACUGCCGGUUCGAGUCCCGUACGGAACG, the yeast fitness is ≤ 0.5.

For the variant GUUUCGUUGGGGUAAUGGUAACGCGUCUCCCUCCUAAGGAGAAGACUGCGGGUUCCAGUCCCGUACGGAACG, the yeast fitness is ≤ 0.5.

On to GUUUCGUUGGCGUAAUGGUAACGCGUCUCCCUCCUAGGGACAAGACUGCGGGUUGGAGUCCCGUACGGAACG, for which the yeast fitness came out at 0.537.

For the variant GUUCCGUUGGGGUAAUGGUAACGCGUCUCCCUCCUAAGGAGAAGACUGCGGGUUGGCGUCCCGUAUGGAACG, the yeast fitness was ≤ 0.5.

Regarding GUUCCGUUGGGGUAAUGGUAACGCGUCACCCUCCUAAGAAGAAGACUGCGGGUUCGAGUCCCGUACGGAACG, the yeast fitness is ≤ 0.5.

In the case of GUUCCGUAGGCAUAAUGGUCACGCGUCUCCCUCCUAAGGAGAAGACUGCGGGUUCCAGACCCGUACGGAACG, the yeast fitness is 0.581.

For GUUCCGUUGGCGUAAUGGGAACGCGUCUCCCUCCUAAGGAGAAGACUGUGGGUUCGAGUCCAGUACGGAACG, the yeast fitness amounted to 0.598.

GUUCCGUUGGCGUAAUGGUAACGCGUAUCCCUCCUAAGGAGAAGACUGCGGGUUCGAGUUGCGUGCGGAACG: the yeast fitness came out at 0.598.

Turning to GUUCCGUUGGCGUAAUGGUAACGUGUCUCCCUCCUAAGGAGGAGACUGCAGGUUCGAGUCCCGUACGGAACG, the yeast fitness was ≤ 0.5.

Consider GUUCGGUUGGCGUAAUGGUAACGCGUCUCCCUCCAAAGGGGAAGACUGCGGGUUCGAGUCCCGUACGGAACG, for which the yeast fitness is ≤ 0.5.

As for GUUCGGUCGGCGUAAUGGUGACGCGUCUCCCUCCUAAGGAGAUGACUGCGAGUUCGAGUCCCGUCCGGAACG, the yeast fitness was ≤ 0.5.

With GUUCCGUUGGCGUUAUGGUAACGCGUCUCCCUCCUAAGGCGAAGACUGCGGGUUCGCGUCUCGUACGGAACG, the yeast fitness was ≤ 0.5.

As for GUUCCGUUGGCGUCAUGGUAACGCGUCUCCCUCCUAAGGAGAUGACUGCGGGUUCGAGUCUCGUACGGAACG, the yeast fitness is ≤ 0.5.

As for GUUCCGUUGGCGUAAUGGUAACGCGUCUCCCUCCUAAGGAGAAGACUGCGGGAUCGUGUACCGUACGGAUCG, the yeast fitness was ≤ 0.5.

Regarding GUUCCGUUGGCGUACUGGUAACGGGUCUCCCUCUUAAGGAGAGGACUGCGGGUUCGAGUCCCGUACGGAACG, the yeast fitness is ≤ 0.5.

Consider GUUCCGUUGGCGUAAUGGUAACGCGUAUCCCUCCUAAGGAGAAGACUGCGGGUUCGAGUCCCGGACGGAACG, for which the yeast fitness turned out to be 0.65.

In the case of GUACCGUUGGCGUAAUGGUAACGCGUCUCCCUCCUACGGAGAACUCUGCGGGUUCGAGUCCCGUACGGAACG, the yeast fitness is ≤ 0.5.

For the variant GUCCUGUUGGCGUAAUGGUAACGCGACUCCCUCCUAAGGAGAAGACUGCGGGUUCGAGUCCCAUACGGAACG, the yeast fitness is ≤ 0.5.

For the variant GUUCCGUUGGCGUAAUGGUUACGCGACUCCCUCCUAAGGAGAAGACUGCGGGUUUGAGUCCCGUACGGAACG, the yeast fitness turned out to be 0.747.

GUUCCGUUGGCGUAAUGGUAACGCGUCUCCCUCCUCAGGAGAAGACAGCGGGUUCUAGUCCCGUACGGAACG: the yeast fitness was found to be 0.617.

With GUUCCGUUGGCGUAAUGGUAACGCGUCUCCCUCAUAAGGAGAAGACUGCGGGUUCGAGUCCCGUACGUAACG, the yeast fitness is 0.647.

Regarding GUUCCGUUGGCGUAAAGGUAACGCGUCUCCCUCCUAAGGAGAAGACUGCGGGUUCGAGUACUGUACGGAACG, the yeast fitness is 0.609.

As to GUACGGUUGGCGUAAUGGUAACGAGUCUCUCUCCUAAGGAGAAGACUGCGGGUUCGAGUCCCGUACGGAGCG, the yeast fitness was ≤ 0.5.

For GUUCCGUUGGCGUAAUGGUAACGCGUCUCCCUCCUUAGGAGAAGACUGCAGGUUCGAGUCUCGUACGGAACG, the yeast fitness is ≤ 0.5.

For GAUCCCCUGGCAUAAUGGUAACGCGUCUCACUCCUAAGGAGAAAACUGCGGGUUCGAGUCCCGUAAGGAACG, the yeast fitness was ≤ 0.5.

In the case of GUUCCGUUGGCGUAAUGGUAACGCGUAUCCCUCCUAGGCAGAAGACUGCGGGUUUGAGUCCCGUCCGGAACG, the yeast fitness was ≤ 0.5.

For GUUCCGUUGGCGUAAUGGUAACGCGUCUCCCUCCUAAGGAGCAGACUGCGGGUUCGUGUCCCGUACGGAACG, the yeast fitness stood at 0.688.

Consider GUUACGUUGGCGUAAUGGUAACGCGUCUCCCUCCUAAGGAGAAGACUGAGGGUUCGAGUCCCGUACGGAACG, for which the yeast fitness is 0.684.

In the case of GUUCCGUUGGCGUAAUGGUAACGCGUCUGCCUGCUAAGGACAAGACUGCGGGUUCGAGUCCCGUAUGGAACG, the yeast fitness was 0.607.

In the case of GUUCCGAUCGCGUAGUGGUAACACGUCUCCCUCCUAAGGAGAAGACUGCGGGAUCGAGUCCCGUACGGAACG, the yeast fitness was 0.505.

With GUUCCGUUGGCGUAAUGGUAACGCGUCUCGCUCCUAAGGAGAAGACUGCGGGUUUGAGUCCCGUACGGAACG, the yeast fitness is 0.622.

In the case of GUUCUGUUGGCGUAAUGGUAACGAGUCUCCCUCCUAAGGAGAAGACUGCGGGUUCGAGUCCCGUACGGAACG, the yeast fitness amounted to 0.597.

With GUUGCGUCGGCGUAAUGGUAACGGGUCUCGCUCCUAAGGAGACGACUGCGGGUUCGAGUCCCGUACGGAACG, the yeast fitness was ≤ 0.5.

Turning to GUUCCGUUGGCGUAAUGGUAACGCGUAUCCCUCAUAAGGAGAAGACUGCGGGUUCGAGUCCCGUACGGAACG, the yeast fitness worked out at 0.68.
